# tolC growth inh: growth inhibitors of E. coli BW25113 tolC mutant | OD615 | growth inhibition, % at 10 µM (by protocol) | 2.2% of 65,000 active | AID 573;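 active = growth inhibition at or above a cutoff equal to the mean over every tested compound plus 3 SD, cut at about 60% in these data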;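 also: growth measured after 20 h incubation at 37 °C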
#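 Doses: one dose of 10 µM final / Material: E. coli BW25113 ΔtolC::kan, tolC deletion mutant strain / Buffer or medium: LB with kanamycin 50 µg/mL / Evaluation: percent growth inhibition / Detection: optical density read at 615 nm / Incubation: 37 °C, 20 h exposure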
# Jurkat tox 60K: cytotoxicity toward Jurkat cells | 1.2% of 56,000 active | Jurkat E6.1 viability, ATP luminescence, 48 h | inhibition, % at 4 µM;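 active = inhibition above the mean inhibition of all tested compounds plus 3 SD, cut at about 28% in these data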
# Fibroblast inh: blocks proliferation of human lung fibroblasts. viability, % at 10 µM. LL 47 human lung fibroblast viability, ATP luminescence; stronger effect = lower value. 1.1% of 85,000 active;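 active = viability at or below 50% in the single dose screen; inactive = viability above 50%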;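 also: compound exposure lasted 72 h before the ATP readout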
#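 Material: human lung fibroblast line LL 47, low passage; Evaluation: viability percentage against median untreated-cell control; Buffer or medium: 15% FBS in IMEM; Incubation: 72 h compound exposure at 37 °C after overnight plating; Dosing: 0.1% DMSO in all compound wells; Measured by: CellTiter-Glo luminescence.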
# H69AR growth 86K: growth inhibitors of human H69AR lung tumor cells; H69AR lung tumor viability, ATP luminescence, 72 h; stronger effect = lower value; 6% of 85,000 active; viability, % at 10 µM; AID 598;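 active = viability at or below 40%; inactive = viability above 40%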;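 also: multidrug resistant small cell line overexpressing MRP-1 efflux transporter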
# HUVEC inhibit: blocks proliferation of human endothelial cells; HUVEC proliferation, CellTiter-Glo luminescence, 72 h; stronger effect = lower value; viability, % at 10 µM (by protocol); 1.1% of 86,000 active; AID 648;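 active = viability at or below 30%; inactive = viability above 30%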
# Ecoli WT expand: blocks growth of wild type E. coli BW25113; growth inhibition, % at 100 µM; AID 710; 0.15% of 98,000 active; OD600 absorbance;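 active = growth inhibition above about 50% at one test dose, limit read from the data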;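 also: growth measured after 20 h incubation at 37 °C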
# Numbers stand for hits; - = inactive; . = no result given. Most compounds without a hit are left out; they make up all but 6.4% or so of the library.
SMILES,tolC growth inh,Jurkat tox 60K,Fibroblast inh,H69AR growth 86K,HUVEC inhibit,Ecoli WT expand
COc1ccc(-c2noc(CSc3nc4ccccc4c(=O)n3-c3ccccc3)n2)cc1,-,-,-,29.0,-,-
Cc1nc2ccc(NC(=O)c3cc(S(=O)(=O)N4CCOCC4)ccc3C)cc2s1,.,.,-,-,-,-
COc1cccc(NC(=O)CSc2nc(C)cs2)c1,.,.,.,.,.,-
O=C(CSc1nc2ccccc2[nH]1)Nc1cc(C(F)(F)F)ccc1N1CCOCC1,100.0,-,-,31.1,-,-
CCOC(=O)N1CCN(C(=O)CCCn2c(=S)[nH]c3ccc(Br)cc3c2=O)CC1,.,.,-,-,-,-
CCOC(=O)c1[nH]c(C)c(C(=O)OCCN2C(=O)c3ccccc3C2=O)c1C,-,-,-,33.9,-,-
Cc1nnc2sc(-c3ccc(NC(=O)c4cccnc4)cc3)nn12,-,-,-,10.1,-,.
CC(=O)N1C(=O)C(=C2C=C(C)OC(C)=C2)c2ccccc21,-,-,-,.,-,-
Cc1ccccc1/C=C1\CCCc2ccccc2C1=O,.,.,-,-,-,.
O=C(N/N=C/C1CCCCC1)c1cc(Cl)ccc1O,.,.,.,.,.,50
Cc1cc2cc(CN(Cc3ccc4c(c3)OCO4)Cc3nnnn3C3CCCC3)c(=O)[nH]c2cc1C,-,-,-,-,-,-
CSc1ccccc1NS(=O)(=O)c1ccc2c(c1)OCCO2,-,-,-,-,-,-
COc1ccc(N2C(=O)NC3CC2(C)Oc2ccccc23)cc1OC (centres undefined),-,-,-,26,-,-
NC1=NC2(CCC(c3ccccc3)CC2)n2c(nc3ccccc32)N1 (centres undefined),-,-,-,8.7,-,-
CCOC(=O)c1sc2nc3c(cc2c1N)COC(C(C)C)C3 (centres undefined),.,.,-,-,-,-
CCCCn1c(SCC(=O)Nc2cc(NC(=O)c3ccco3)ccc2C)nc2ccccc2c1=O,-,-,-,6.8,-,-
Cc1cccc(Cn2ncc(Cl)c(Cl)c2=O)c1,.,.,.,.,.,-
O=C(CCCC(=O)N1CCN(c2ccccc2F)CC1)N1CCN(c2ccccc2F)CC1,-,-,-,-,-,-
CCC(c1nnnn1CCOC)N(Cc1ccc(C)cc1)Cc1cc2cc(OC)ccc2[nH]c1=O (centres undefined),-,-,-,-,-,-
Cc1ccc2[nH]c(C(=O)O)c(-c3ccccc3)c2c1,-,-,-,-,-,-
O=C(Nc1ccc(Br)cc1)c1ccc(N2C(=O)C3CC=C(Cl)CC3C2=O)cc1 (centres undefined),.,.,-,25,-,-
COc1ccc(C(=O)c2ccc(N3CCN(C(=O)c4ccc(F)cc4)CC3)c(F)c2)cc1Br,.,.,-,36.4,-,-
Cc1ccc(NC(=O)c2nnn(CC(=O)Nc3ccccc3)c2N)cc1C,-,-,-,24.9,-,-
O=C1CCCC2=C1C(c1cccs1)n1nc(SCc3ccccc3F)nc1N2 (centres undefined),-,.,-,-,-,-
CN(C)C(=O)CCc1nc2sc3c(c2c(=O)[nH]1)CCCC3,.,.,-,-,-,-
SMILES,tolC growth inh,Jurkat tox 60K,Fibroblast inh,H69AR growth 86K,HUVEC inhibit,Ecoli WT expand
COc1ccccc1N1CCN(C(=O)c2c(-c3ccccc3Cl)noc2C)CC1,-,-,-,19,-,-
COC(=O)c1sccc1NS(=O)(=O)c1ccc(OC)cc1,-,-,-,15,-,-
CC(C)OC(=O)c1c2nc3ccccc3nc2n2c1[nH]c(=O)c1ccccc12,-,.,-,33,-,-
Cc1nc(CSc2nc3[nH]ncc3c(=O)n2-c2ccccc2)cs1,-,-,-,-,-,-
COc1ccc(C)cc1NC(=O)CSc1nnc(COc2ccc(Cl)cc2)n1Cc1ccco1,-,-,-,-,-,-
Cc1cccc(N2CCN(C(=O)c3ccc4nc(-c5ccco5)c(-c5ccco5)nc4c3)CC2C)c1 (centres undefined),.,.,-,-,23.3,-
COC(=O)c1c(NC(=O)CN2CCN(Cc3ccc4c(c3)OCO4)CC2)sc(C)c1C,-,-,-,1.9,-,-
CCCOP(=O)(c1ccc(N(C)C)cc1)C(O)c1cccnc1 (centres undefined),.,.,-,-,-,-
CCOC(=O)c1[nH]c(C)c(C(=O)N2CCN(c3ccccc3)CC2)c1C,-,-,-,-,-,-
Cc1cc(-c2n[nH]c(=S)o2)c(C)n1-c1ccccc1,.,.,-,38,-,-
O=c1c2ccccc2nc(-c2ccccc2)n1Cc1ccc(Cl)cc1,.,.,.,.,.,-

# Assay outcomes (PubChem)
